{"source": "ChEMBL document CHEMBL1132342", "about": "“Novel hypotensive agents from Verbesina caracasana. 6. Synthesis and pharmacology of caracasandiamide” (1999)", "key": {"[1]": {"test_system": "Rattus norvegicus", "test": "Maximum rate of rise of the left ventricular isovolumetric pressure was measured after iv administration of 800 ug/Kg in anesthetized rats", "assay_type": "functional, Heart left ventricle", "method_in_brief": "(§1)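 Urethane-anesthetized (10% w/v, […] ip in saline) adult male Wistar rats, trachea cannulated, breathing spontaneously, 37 °C. Femoral artery catheter for blood pressure, femoral vein for dosing. Sequential iv doses 50–3200 µg/kg (ratio 2.0) in saline, each given after parameters returned to baseline. Peak changes recorded; means ± SE, n = 12 (n = 7 at 3200 µg/kg).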"}, "[2]": {"test_system": "Rattus norvegicus", "test": "Change in heart rate after iv administration of 1600 ug/Kg in the presence of adrenaline (agonist) in anesthetized rats", "assay_type": "functional", "method_in_brief": "(§2)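 Urethane-anesthetized male Wistar rats (16 rats, two equal groups) received 400 or 1600 µg/kg compound iv. Cardiovascular responses to iv agonist boluses (noradrenaline 1 µg/kg, acetylcholine 2.50 µg/kg, adrenaline, isoprenaline) were measured before and after compound dosing. Peak responses are given as mean ± SE; p < 0.05 versus control mean.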"}, "[3]": {"test_system": "Rattus norvegicus", "test": "Change in stroke volume after iv administration of 50 ug/Kgg in anesthetized rats", "assay_type": "functional", "method_in_brief": "(§3)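 Male Wistar rats (299 ± 3 g) were anesthetized with ethylurethane ip, tracheally cannulated and breathing spontaneously, at 37 °C, and stabilized for 60 min. Doses of 50-3200 µg/kg (ratio 2.0) in saline were injected by femoral vein, 50 µL each. Recordings: femoral arterial BP, electromagnetic abdominal-aortic flow, SV from integrated pulsatile flow, polygraphic RF. Peak changes, mean ± SE, n = 12 (n = 7 at 3200).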"}, "[4]": {"test_system": "Rattus norvegicus", "test": "Change in diastolic blood pressure after iv administration of 400 ug/Kg compound (treatment with hexamethonium (5 mg/Kg, iv)in anesthetized rats", "assay_type": "functional, Artery", "method_in_brief": "(§4)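 In anesthetized male Wistar rats, responses to iv compound (200–1600 µg/kg, ratio 2.0) were measured alone and under three pretreatments: continuous iv papaverine infusion (1 mg/kg/min), ip reserpine (5 mg/kg/day for 2 days), or iv hexamethonium (5 mg/kg). Peak changes are given as mean ± SE, n = 6 per group; p < 0.05 versus control.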"}, "[5]": {"test_system": "Rattus norvegicus", "test": "Maximum rate of rise of the left ventricular isovolumetric pressure was measured after iv administration of 1600 ug/Kg in the presence of noradrenaline (agonist) in anesthetized rats", "assay_type": "functional, Heart left ventricle", "method_in_brief": "(§5)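 Anesthetized male Wistar rats, two groups of 8, received 400 or 1600 µg/kg iv. Before and after this dose, iv agonist challenges were given: noradrenaline 1 µg/kg, adrenaline, acetylcholine 2.50 µg/kg, or isoprenaline. Systolic/diastolic BP, heart rate and dP/dt responses were recorded before (control) and after dosing; significance was set at p < 0.05 versus control.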"}, "[6]": {"test_system": "Rattus norvegicus", "test": "Change in systolic blood pressure after iv administration of 3200 ug/Kg in anesthetized rats", "assay_type": "functional, Artery", "method_in_brief": "as §3"}, "[7]": {"test_system": "Rattus norvegicus", "test": "Maximum rate of rise of the left ventricular isovolumetric pressure was measured after iv administration of 400 ug/Kg in the presence of acetylcholine (agonist) in anesthetized rats", "assay_type": "functional, Heart left ventricle", "method_in_brief": "as §5"}, "[8]": {"test_system": "Rattus norvegicus", "test": "Maximum rate of rise of the left ventricular isovolumetric pressure was measured after iv administration of 4.12 uM/kg in anesthetized rats; ratio given for dP/dt", "assay_type": "functional, Heart left ventricle"}, "[9]": {"test_system": "Rattus norvegicus", "test": "Maximum rate of rise of the left ventricular isovolumetric pressure was measured after iv administration of 400 ug/Kg in anesthetized rats", "assay_type": "functional, Heart left ventricle", "method_in_brief": "as §1"}, "[10]": {"test_system": "Rattus norvegicus", "test": "Change in diastolic blood pressure after iv administration of 1600 ug/Kg compound (treatment with reserpine(5 mg/kg/day for 2 days, ip)in anesthetized rats", "assay_type": "functional, Artery", "method_in_brief": "as §4"}, "[11]": {"test_system": "Rattus norvegicus", "test": "Change in mean aortic flow after iv administration of 50 ug/Kg in anesthetized rats", "assay_type": "functional", "method_in_brief": "as §3"}, "[12]": {"test_system": "Rattus norvegicus", "test": "Change in heart rate after iv administration of 4.12 uM/Kg in anesthetized rats", "assay_type": "functional"}, "[13]": {"test_system": "Rattus norvegicus", "test": "Change in heart rate after iv administration of 3200 ug/Kg in anesthetized rats", "assay_type": "functional", "method_in_brief": "(§6)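 Adult male Wistar rats under ip ethylurethane (10% w/v in saline, 1 mL/kg) with tracheal cannula and spontaneous breathing, kept at 37 °C. Arterial BP was recorded by femoral artery catheter; compound in saline (50 µL) was given via femoral vein at 50–3200 µg/kg, ratio 2.0. Peak change is given as mean ± SE, n = 12 (n = 7 at 3200 µg/kg).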"}, "[14]": {"test_system": "Rattus norvegicus", "test": "Change in respiratory frequency after iv administration of 100 ug/Kg in anesthetized rats", "assay_type": "functional", "method_in_brief": "as §3"}, "[15]": {"test_system": "Rattus norvegicus", "test": "Change in heart rate after iv administration of 400 ug/Kg in the presence of adrenaline (agonist) in anesthetized rats", "assay_type": "functional", "method_in_brief": "as §2"}, "[16]": {"test_system": "Rattus norvegicus", "test": "Change in diastolic blood pressure after iv administration of 200 ug/Kg in anesthetized rats", "assay_type": "functional, Artery", "method_in_brief": "as §6"}, "[17]": {"test_system": "Rattus norvegicus", "test": "Change in respiratory frequency after iv administration of 800 ug/Kg in anesthetized rats", "assay_type": "functional", "method_in_brief": "as §3"}, "[18]": {"test_system": "Rattus norvegicus", "test": "Change in respiratory frequency after iv administration of 3200 ug/Kg in anesthetized rats", "assay_type": "functional", "method_in_brief": "as §3"}, "[19]": {"test_system": "Rattus norvegicus", "test": "Change in systolic blood pressure after iv administration of 200 ug/Kg in anesthetized rats", "assay_type": "functional, Artery", "method_in_brief": "as §3"}, "[20]": {"test_system": "Rattus norvegicus", "test": "Change in diastolic blood pressure after iv administration of 1600 ug/Kg in anesthetized rats", "assay_type": "functional, Artery", "method_in_brief": "as §6"}, "[21]": {"test_system": "Rattus norvegicus", "test": "Change in systolic blood pressure after iv administration of 1600 ug/Kg compound (treatment with papaverine(1 mg/Kg/min, iv)in anesthetized rats", "assay_type": "functional, Artery", "method_in_brief": "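Urethane-anesthetized male Wistar rats, 6 per group, received iv doses of 200-1600 µg/kg (ratio 2.0) given alone or under a pretreatment. Pretreatments were continuous iv papaverine infusion (1 mg/kg/min), reserpine 5 mg/kg/day ip for 2 days, or hexamethonium 5 mg/kg iv. Peak changes in femoral arterial BP and HR were recorded; values are mean ± SE.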"}, "[22]": {"test_system": "Rattus norvegicus", "test": "Maximum rate of rise of the left ventricular isovolumetric pressure was measured after iv administration of 1600 ug/Kg in the presence of adrenaline (agonist) in anesthetized rats", "assay_type": "functional, Heart left ventricle", "method_in_brief": "as §5"}, "[23]": {"test_system": "Rattus norvegicus", "test": "Change in diastolic blood pressure after iv administration of 400 ug/Kg in the presence of adrenaline (agonist) in anesthetized rats", "assay_type": "functional, Artery", "method_in_brief": "as §2"}, "[24]": {"test_system": "Rattus norvegicus", "test": "Change in respiratory frequency after iv administration of 50 ug/Kg in anesthetized rats", "assay_type": "functional", "method_in_brief": "as §3"}, "[25]": {"test_system": "Rattus norvegicus", "test": "Change in stroke volume after iv administration of 800 ug/Kg in anesthetized rats", "assay_type": "functional", "method_in_brief": "as §3"}, "[26]": {"test_system": "Rattus norvegicus", "test": "Change in diastolic blood pressure after iv administration of 100 ug/Kg in anesthetized rats", "assay_type": "functional, Artery", "method_in_brief": "as §6"}, "[27]": {"test_system": "Rattus norvegicus", "test": "Change in heart rate after iv administration of 4.12 uM/kg in anesthetized rats", "assay_type": "functional"}, "[28]": {"test_system": "Rattus norvegicus", "test": "Change in stroke volume after iv administration of 50 ug/Kg in anesthetized rats", "assay_type": "functional", "method_in_brief": "as §3"}, "[29]": {"test_system": "Rattus norvegicus", "test": "Change in systolic blood pressure after iv administration of 1600 ug/Kg in the presence of isoprenaline (agonist) in anesthetized rats", "assay_type": "functional, Artery"}, "[30]": {"test_system": "Rattus norvegicus", "test": "Change in heart rate after iv administration of 50 ug/Kg in anesthetized rats", "assay_type": "functional", "method_in_brief": "as §3"}}, "note": "“And” between values parts separate entries of the source, which are not always exact repeats. Equal values may be shown once."}
{"smiles": "COc1ccc(C2C(c3ccc(OC)c(OC)c3)[C@H](C(=O)NCCCC/N=C(\\N)NCC=C(C)C)[C@@H]2C(=O)NCCCC/N=C(\\N)NCC=C(C)C)cc1OC", "note": "(stereo partly specified) [CARACASANDIAMIDE]", "values": [{"measurement": "Change in dP/dt", "setting": "[1]", "result": 54, "unit": "%"}, {"measurement": "dP/dt", "setting": "[1]", "result": 3282, "unit": "mmHg s-1"}, {"measurement": "Heart rate", "setting": "[2]", "result": 7, "unit": "beats min-1"}, {"measurement": "Stroke volume", "setting": "[3]", "result": 73, "unit": "µL"}, {"measurement": "BP", "setting": "[4]", "result": -45, "unit": "mmHg"}, {"measurement": "dP/dt", "setting": "[5]", "result": 2225, "unit": "mmHg s-1"}, {"measurement": "BP", "setting": "[6]", "result": -48, "unit": "mmHg"}, {"measurement": "Change in BP", "setting": "[6]", "result": -46, "unit": "%"}, {"measurement": "dP/dt", "setting": "[7]", "result": -5820, "unit": "mmHg s-1"}, {"measurement": "dP/dt", "setting": "[8]", "result": 3990, "unit": "mmHg s-1"}, {"measurement": "Change in dP/dt", "setting": "[9]", "result": 43, "unit": "%"}, {"measurement": "dP/dt", "setting": "[9]", "result": 2615, "unit": "mmHg s-1"}, {"measurement": "BP", "setting": "[10]", "result": -15, "unit": "mmHg"}, {"measurement": "Change in mean aortic flow", "setting": "[11]", "result": 26, "unit": "%"}, {"measurement": "Mean aortic flow", "setting": "[11]", "result": 19, "unit": "mL/min"}, {"measurement": "Heart rate", "setting": "[12]", "result": -35, "unit": "beats min-1"}, {"measurement": "Change in heart rate", "setting": "[13]", "result": -11, "unit": "%"}, {"measurement": "Heart rate", "setting": "[13]", "result": -41, "unit": "beats min-1"}, {"measurement": "Change in respiratory frequency", "setting": "[14]", "result": "6 beats min-1 and 6%"}, {"measurement": "Heart rate", "setting": "[15]", "result": 24, "unit": "beats min-1"}, {"measurement": "BP", "setting": "[16]", "result": -13, "unit": "mmHg"}, {"measurement": "Change in BP", "setting": "[16]", "result": -17, "unit": "%"}, {"measurement": "Change in respiratory frequency", "setting": "[17]", "result": "-15 beats min-1 and -16%"}, {"measurement": "Change in respiratory frequency", "setting": "[18]", "result": "-67 beats min-1 and -70%"}, {"measurement": "BP", "setting": "[19]", "result": -14, "unit": "mmHg"}, {"measurement": "Change in BP", "setting": "[19]", "result": -13, "unit": "%"}, {"measurement": "BP", "setting": "[20]", "result": -43, "unit": "mmHg"}, {"measurement": "Change in BP", "setting": "[20]", "result": -55, "unit": "%"}, {"measurement": "BP", "setting": "[21]", "result": -33, "unit": "mmHg"}, {"measurement": "dP/dt", "setting": "[22]", "result": 2739, "unit": "mmHg s-1"}, {"measurement": "BP", "setting": "[23]", "result": 5, "unit": "mmHg"}, {"measurement": "Change in respiratory frequency", "setting": "[24]", "result": "5 beats min-1 and 5%"}, {"measurement": "Change in stroke volume", "setting": "[25]", "result": -43, "unit": "%"}, {"measurement": "Stroke volume", "setting": "[25]", "result": -86, "unit": "µL"}, {"measurement": "BP", "setting": "[26]", "result": 10, "unit": "mmHg"}, {"measurement": "Change in BP", "setting": "[26]", "result": 13, "unit": "%"}, {"measurement": "Heart rate", "setting": "[27]", "result": -35, "unit": "beats min-1"}, {"measurement": "Change in stroke volume", "setting": "[28]", "result": 36, "unit": "%"}, {"measurement": "BP", "setting": "[29]", "result": -43, "unit": "mmHg"}, {"measurement": "Change in heart rate", "setting": "[30]", "result": -3, "unit": "%"}, {"measurement": "Heart rate", "setting": "[30]", "result": -9, "unit": "beats min-1"}]}
